Results on 26 molecules are retold here after ChEMBL document CHEMBL1132258, “gamma-Aminobutyrate-A receptor modulation by 3-aryl-1-(arylsulfonyl)- 1,4,5,6-tetrahydropyridazines” (J Med Chem, 1999).

The structures appear in SMILES notation. Where only a bound is given, the exact number is not on record here.

In experiment [1] the target is GABA-A receptor; anion channel. Kind of experiment: In vitro binding affinity to the Gamma-aminobutyric acid A receptor complex in presence of GABA in rat cerebellum tissue. The format is tissue-based.
For experiment [2], the target named is T1, GABA-A receptor; anion channel (Rattus norvegicus) (UniProt O09028+P15431+P18506+P18508+P19969+P20236+P23574+P23576+P28471+P28473+P30191+P62813+P63079+P63138+Q91ZM7+Q9ES14). Kind of experiment: Ratio of IC50 in the presence and absence of GABA. It counts as functional.
Experiment [3] concerns the target GABA-A receptor; anion channel. Kind of experiment: In vitro binding affinity to the Gamma-aminobutyric acid A receptor complex in absence of GABA in rat cerebellum tissue. The format is tissue-based.
Experiment [4] has as its system Mus musculus. Briefly: In vivo Horizontal screen test for motor impairment by the compound at the mentioned dose of 1, i.p. ( mg/kg); out of 6 tested animals. The format is functional. The gist of the method:
(§1)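 Mice were dosed ip with compound or vehicle (10 mL/kg). After 1 h, just before sc pentylenetetrazole, they were placed on an inverted horizontal screen. Passing meant climbing to the top side within 1 min. Results are reported as number passed over number tested.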

The subject of experiment [5] is Mus musculus. Briefly: In vivo Horizontal screen test for motor impairment by the compound at the mentioned dose of 10, i.p. (mg/kg); out of 6 tested animals. The format is functional. The gist of the method:
as §1

Experiment [6] relates to Mus musculus. Kind of experiment: In vivo suppression of pentylenetetrazole-induced convulsions by the compound at the mentioned dose of, 1, i.p. ( mg/kg); out of 6 tested animals. It counts as functional. The gist of the method:
(§2)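 Mice were dosed ip with compound or vehicle (10 mL/kg). Pentylenetetrazole 85 mg/kg sc was given 1 h later. Mice were housed individually and watched for 30 min for clonic convulsions, scored present or absent. Results are reported as number convulsed over number tested.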

The subject of experiment [7] is Mus musculus. Kind of experiment: In vivo suppression of pentylenetetrazole-induced convulsions by the compound at the mentioned dose of, 10, i.p. (mg/kg); out of 6 tested animals. The format is functional. In a few lines: as §2
Experiment [8] deals with Mus musculus. Kind of experiment: In vivo Horizontal screen test for motor impairment by the compound at the mentioned dose of 1, i.p. ( mg/kg); out of 12 tested animals. The format is functional. In a few lines:
(§3)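 Mice were dosed orally or ip (vehicle 10 mL/kg). At 1 h, just before PTZ, each was placed on an inverted horizontal screen and scored pass/fail for climbing to the top side within 1 min. Result given as number passed/number tested.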

The subject of experiment [9] is Mus musculus. Briefly: In vivo suppression of pentylenetetrazole-induced convulsions by the compound at the mentioned dose of, 30, i.p. (mg/kg); out of 11 tested animals. The format is functional. The gist of the method:
(§4)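 Mice received compound or vehicle (10 mL/kg) po or ip. After 1 h they got pentylenetetrazole 85 mg/kg sc. They were housed individually and observed 30 min for clonic convulsions (present/absent). Result given as number convulsed/number tested.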

The subject of experiment [10] is Mus musculus. Briefly: In vivo Horizontal screen test for motor impairment by the compound at the mentioned dose of 30, i.p. (mg/kg); out of 11 tested animals. The format is functional. In a few lines: as §3
Experiment [11] relates to Mus musculus. Briefly: In vivo suppression of pentylenetetrazole-induced convulsions by the compound at the mentioned dose of, 30, p.o. (mg/kg); out of 12 tested animals. The format is functional. The gist of the method:
as §4

For experiment [12], the system named is Mus musculus. Briefly: In vivo Horizontal screen test for motor impairment by the compound at the mentioned dose of 30, p.o. (mg/kg); out of 12 tested animals. The format is functional. In a few lines:
as §3

In experiment [13] the test system is Mus musculus. Briefly: In vivo suppression of pentylenetetrazole-induced convulsions by the compound at the mentioned dose of, 1, i.p. ( mg/kg); out of 12 tested animals. It counts as functional. The gist of the method:
as §4

In experiment [14] the test system is Mus musculus. Briefly: In vivo suppression of pentylenetetrazole-induced convulsions by the compound at the mentioned dose of, 10, i.p. (mg/kg); out of 12 tested animals. The format is functional. In a few lines: as §4
Experiment [15] concerns Mus musculus. Briefly: In vivo Horizontal screen test for motor impairment by the compound at the mentioned dose of 10, i.p. (mg/kg); out of 12 tested animals. The format is functional. The gist of the method:
as §3

Experiment [16] has as its system Mus musculus. Kind of experiment: In vivo Horizontal screen test for motor impairment by the compound at the mentioned dose of 100, i.p. ( mg/kg); out of 6 tested animals. It counts as functional. The gist of the method: as §1
Experiment [17] relates to Mus musculus. Briefly: In vivo suppression of pentylenetetrazole-induced convulsions by the compound at the mentioned dose of, 100, i.p. ( mg/kg); out of 6 tested animals. The format is functional. The gist of the method: as §2
The subject of experiment [18] is Mus musculus. Kind of experiment: In vivo suppression of pentylenetetrazole-induced convulsions by the compound at the mentioned dose of, 30, i.p. (mg/kg); out of 6 tested animals. The format is functional. In a few lines: as §4
The test system of experiment [19] is Mus musculus. Briefly: In vivo Horizontal screen test for motor impairment by the compound at the mentioned dose of 30, i.p. (mg/kg); out of 6 tested animals. The format is functional. In a few lines:
as §3

For experiment [20], the target named is T1, GABA-A receptor; anion channel (Rattus norvegicus). Kind of experiment: Relative binding to GABA-A receptor in the presence and absence of GABA. The format is functional.

`CCOP(=O)(c1ccccc1)N1CCCC(c2ccc(F)cc2)=N1` (configuration not stated): the IC50 in experiment [1] is 10 µM; in experiment [3] it was over 11 µM. In [2], the GS came to 1.1.
For `CCOP(=O)(c1ccccc1)N1CCCC(c2ccc(Cl)c(Cl)c2)=N1` (configuration not stated), the figures for the IC50 in experiment [1] and in experiment [3] were 1.05 µM and 1.39 µM, respectively. Besides, the Horizontal screen in the experiment with Mus musculus [4] and in the experiment on Mus musculus [5] was 5 number passed throughout. Moreover, the GS in experiment [2] amounted to 1.3. Moreover, the Induced convulsion in the experiment with Mus musculus [6] and with Mus musculus [7] was 6 number convulsed in each case.
In the case of `CCCCc1ccc(C2=NN(P(=O)(OCC)c3ccccc3)CCC2)cc1` (configuration not stated), the 50% inhibitory concentration (IC50) in [1] came to 0.73 µM; in experiment [3], 1.12 µM. Also, the GS in [2] came to 1.5. The molecule further displayed a Horizontal screen in the experiment on Mus musculus [5] of 5 number passed. Further, the Induced convulsion in the experiment with Mus musculus [7] amounted to 5 number convulsed.
As for `CCCCc1ccc(S(=O)(=O)N2CCCC(c3ccc(CC)cc3)=N2)cc1`, the results for the IC50 in experiment [1] and in experiment [3] were 1.8 µM and 3.77 µM, respectively. Further, the GS in [2] was found to be 2.1.
For `CCc1ccc(C2=NN(S(=O)(=O)c3ccc(I)cc3)CCC2)cc1`, in that order: 0.9 µM, 10 µM and 11.1.
As for `CCCCc1ccc(C2=NN(S(=O)(=O)c3ccc(CCCC)cc3)CCC2)cc1`, the Horizontal screen in the experiment with Mus musculus [8] was 11 number passed; in the experiment with Mus musculus [10], 10 number passed; in the experiment on Mus musculus [12], 12 number passed; in the experiment with Mus musculus [15], 12 number passed. Also, the IC50 is 0.21 µM in experiment [1] and over 11 µM in [3]. For the same molecule, the Induced convulsion in the experiment on Mus musculus [9] was 10 number convulsed; with Mus musculus [11], 12 number convulsed; in the experiment on Mus musculus [13], 9 number convulsed; in the experiment with Mus musculus [14] it was 8 number convulsed. In addition, the GS in experiment [2] stood at 52.4.
With `CCCCc1ccc(C2=NN(S(=O)(=O)c3ccc(Cl)cc3)CCC2)cc1`, the IC50 in experiment [1] and in [3] was over 11 µM in each case.
As for `CCOP(=O)(c1ccccc1)N1CCCC(c2ccc(Cl)c(C(F)(F)F)c2)=N1` (configuration not stated), the IC50 in [1] is 1.1 µM; in experiment [3], 5.4 µM. The GS in [2] stood at 4.9.
With `COP(=O)(c1ccccc1)N1CCCC(c2ccccc2)=N1` (configuration not stated), the half-maximal inhibitory concentration (IC50) in [1] was over 11 µM.
`CC(C)OP(=O)(c1ccccc1)N1CCCC(c2ccc(Cl)c(Cl)c2)=N1` (configuration not stated) registered a Horizontal screen with Mus musculus [16] of 0 number passed. The half-maximal inhibitory concentration (IC50) in [1] came to 1.4 µM; in [3] it was 10 µM. Also, the Induced convulsion in the experiment on Mus musculus [17] is given as 4 number convulsed. Also, in experiment [2], the GS is 7.1.
Take `COP(=O)(c1ccccc1)N1CCCC(c2ccc(Cl)c(C(F)(F)F)c2)=N1` (configuration not stated): the half-maximal inhibitory concentration (IC50) amounted to 6.6 µM in [1] and 8.3 µM in experiment [3]. Besides, the GS in experiment [2] was 1.3.
Turning to `COP(=O)(c1ccccc1)N1CCCC(c2ccc(Br)cc2)=N1` (configuration not stated), the IC50 in experiment [1] and in experiment [3] was over 11 µM in each case.
In the case of `O=P(OC1CCCC1)(c1ccccc1)N1CCCC(c2ccc(Cl)c(Cl)c2)=N1` (configuration not stated), the GS in [2] came out at 32.6.
For `CCCCc1ccc(S(=O)(=O)N2CCCC(c3ccc(C(C)C)cc3)=N2)cc1`, in experiment [1], the half-maximal inhibitory concentration (IC50) was 10 µM.
`CC(=O)[C@H]1CC[C@H]2[C@@H]3CC[C@H]4C[C@H](O)CC[C@]4(C)[C@H]3CC[C@]12C` [BREXANOLONE]: the IC50 was 0.08 µM in experiment [1] and 2.61 µM in experiment [3]. Also, the GS in [2] was 32.6.
For `CC(C)Cc1ccc(C2=NN(S(=O)(=O)c3ccc(I)cc3)CCC2)cc1`, the IC50 in experiment [1] and in [3] was over 11 µM each time.
For `CC(C)c1ccc(C2=NN(S(=O)(=O)c3ccc(I)cc3)CCC2)cc1`, the figures for the IC50 in experiment [1] and in experiment [3] were 6.31 µM and over 11 µM, respectively. For the same molecule, the GS in experiment [2] turned out to be 1.7.
In the case of `CCCCc1ccc(S(=O)(=O)N2CCCC(c3ccc(CC(C)C)cc3)=N2)cc1`, the half-maximal inhibitory concentration (IC50) in [1] and in [3] was over 11 µM each time.
As to `CCCCc1ccc(C2=NN(S(=O)(=O)c3ccc(I)cc3)CCC2)cc1`, the Induced convulsion with Mus musculus [18] was 6 number convulsed. Besides, the IC50 in [1] is 0.77 µM; in experiment [3], 10 µM. The Horizontal screen with Mus musculus [19] is recorded as 3 number passed. Further, the GABA shift in [20] amounted to 13.7.
On to `CCCCc1ccc(C2=NN(S(=O)(=O)c3ccc(C)cc3)CCC2)cc1`, for which the half-inhibitory concentration (IC50) in [1] is 2.2 µM; in [3], over 11 µM. Besides, in [2], the GS is 5.
Consider `COP(=O)(c1ccccc1)N1CCCC(c2ccc(F)cc2)=N1` (configuration not stated), for which the IC50 was 10 µM in [1] and over 11 µM in experiment [3]. Besides, the GS in [2] turned out to be 1.1.
For `CCCCc1ccc(C2=NN(P(=O)(OC)c3ccccc3)CCC2)cc1` (configuration not stated), in that order: 0.5 µM, 2 µM and 4.
For `COc1ccc(C2=NN(P(=O)(OC)c3ccccc3)CCC2)cc1` (configuration not stated), in that order: 6.4 µM, over 11 µM and 1.7.
Regarding `CCCCCCc1ccc(C2=NN(S(=O)(=O)c3ccc(I)cc3)CCC2)cc1`, the IC50 in [1] and in experiment [3] was over 11 µM throughout.
For the molecule `C[C@]12CC[C@@H](O)C[C@@H]1CC[C@@H]1[C@@H]2CC[C@]2(C)[C@@H](C(=O)CO)CC[C@@H]12`, the IC50 amounted to 0.09 µM in [1] and 3.05 µM in [3]. The GS in [2] stood at 33.9.
The molecule `CCCCc1ccc(C2=NN(S(=O)(=O)c3ccccc3)CCC2)cc1` gave a Horizontal screen with Mus musculus [16] of 4 number passed. The concentration for half-maximal inhibition (IC50) is 1.1 µM in experiment [1] and over 11 µM in [3]. Besides, the Induced convulsion in the experiment on Mus musculus [17] is reported as 5 number convulsed. Besides, the GS in [2] turned out to be 10.
